# Bioassay records: PubChem BioAssay, several laboratories
# IMP-1 inh-1 = inhibitors of Pseudomonas aeruginosa IMP-1 metallo-beta-lactamase; purified IMP-1, nitrocefin hydrolysis, epi-absorbance fluorescence; inhibition, % at 5.6 µM; 290,000 tested, 0.45% active;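 active = inhibition above the mean plus 3 SD of all compounds in the same screening run, cut at about 4.5% in these data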;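 note: 0% = IMP-1 with DMSO and 100% = DMSO wells lacking enzyme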
#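 Assay system: purified recombinant IMP-1 beta-lactamase. Input: IMP-1 0.2 nM before substrate addition. Buffer or medium: Zinc- and detergent-supplemented HEPES buffer, pH 7.1. Schedule: 25 °C, 15 min preincubation, 25 min reaction. Signal: Epi-absorbance fluorescence, 480 nm excitation, 530 nm emission. Evaluation: percent inhibition from optical density relative to buffer-blank wells.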
# CHT PAM = allosterically activates the human high affinity choline transporter; Q9GZV3; CHT-expressing cells, membrane potential dye, choline EC20; hits give high values; LV-AA mutant CHT in HEK293 cells; B-score at 10 µM; AID 488977; 310,000 tested, 0.49% active;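 active = initial fluorescence not abnormally high and integrated response B-score, plate-corrected, over 3 SD above library mean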
# VIM-2 inh = blocks Pseudomonas aeruginosa VIM-2 metallo-beta-lactamase | purified VIM-2, nitrocefin hydrolysis, epi-absorbance fluorescence | inhibition, % at 5.6 µM | 290,000 tested, 0.89% active;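 active = inhibition above the mean of all tested compounds plus 3 SD, cutoff set per screening run, cut at about 7.5% in these data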;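 note: red hydrolysis product quenches plate fluorescence so inhibitors raise well fluorescence; 0% = enzyme with DMSO and 100% = DMSO without enzyme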
# CHT block = inhibits the human high affinity choline transporter. Q9GZV3. CHT-expressing cells, membrane potential dye, choline response; hits give low values. B-score at 10 µM. 310,000 tested, 0.86% active. AID 488975;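 active = B-score over 3 SD under the library average, and starting fluorescence ratio not unusually high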;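 note: choline stimulus applied at its EC90 after an EC20 pre-addition; B-score computed on integrated fluorescence ratio after choline addition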
# TMEM16A inh = blocks the mouse calcium-activated chloride channel TMEM16A. Q8BHY3. HEK293 TMEM16A/YFP iodide influx fluorescence, ionomycin. normalized B-score (activity score, 25-100; higher = stronger inhibition) at 10 µM. 310,000 tested, 1.2% active. AID 588511;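 active = ratio plate-corrected score three or more library SD toward inhibition, starting fluorescence score within five deviations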;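 note: score derived from kinetic fluorescence span divided by baseline fluorescence per well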
# Target sequence (Q8BHY3 whole entry, looked up): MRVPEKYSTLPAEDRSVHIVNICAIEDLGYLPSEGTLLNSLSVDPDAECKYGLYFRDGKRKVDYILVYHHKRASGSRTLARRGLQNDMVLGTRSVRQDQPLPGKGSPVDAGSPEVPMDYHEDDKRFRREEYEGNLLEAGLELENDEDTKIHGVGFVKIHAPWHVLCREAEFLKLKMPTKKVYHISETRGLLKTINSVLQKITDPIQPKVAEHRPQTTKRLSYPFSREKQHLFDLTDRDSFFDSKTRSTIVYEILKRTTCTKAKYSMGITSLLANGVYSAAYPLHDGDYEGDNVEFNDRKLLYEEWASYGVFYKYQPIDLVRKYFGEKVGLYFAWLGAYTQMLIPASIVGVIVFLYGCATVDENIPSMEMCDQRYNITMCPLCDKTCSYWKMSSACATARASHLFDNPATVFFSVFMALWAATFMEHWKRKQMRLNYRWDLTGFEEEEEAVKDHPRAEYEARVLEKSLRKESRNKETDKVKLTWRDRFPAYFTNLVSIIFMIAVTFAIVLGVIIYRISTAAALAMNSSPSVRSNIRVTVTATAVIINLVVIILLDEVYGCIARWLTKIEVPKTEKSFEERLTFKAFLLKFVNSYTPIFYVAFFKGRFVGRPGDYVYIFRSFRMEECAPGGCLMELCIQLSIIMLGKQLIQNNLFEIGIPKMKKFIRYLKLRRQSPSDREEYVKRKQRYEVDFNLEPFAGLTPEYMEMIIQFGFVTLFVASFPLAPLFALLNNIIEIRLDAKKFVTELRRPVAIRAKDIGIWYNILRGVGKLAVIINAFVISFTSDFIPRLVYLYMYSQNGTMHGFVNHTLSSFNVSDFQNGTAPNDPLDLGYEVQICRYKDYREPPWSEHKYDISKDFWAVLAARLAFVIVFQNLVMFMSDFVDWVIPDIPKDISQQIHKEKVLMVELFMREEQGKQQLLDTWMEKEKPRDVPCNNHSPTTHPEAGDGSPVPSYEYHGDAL
# TMEM16A act = mouse TMEM16A channel activation, primary screen; Q8BHY3; HEK293 TMEM16A/YFP-H148Q/I152L, iodide quench fluorescence; hits give low values; B-score at 10 µM; 340,000 tested, 0.3% active; AID 623877;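 active = fluorescence-ratio B-score plate-corrected deviation score at least 3 library SD below zero, with starting fluorescence score within 5 deviations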;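 note: channel opened by trigger with iodide after compound preincubation; score built on the fluorescence ratio of max minus min over baseline; more negative score means more quench and so TMEM16A activation or potentiation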
# IMP-1 inh-2 = IMP-1 inhibition, counter-screen for VIM-2 inhibitors | purified IMP-1, nitrocefin hydrolysis, epi-absorbance fluorescence | AID 1856 | shares compounds with VIM-2 inh | 1,300 tested, under 10 active | inhibition, % at 5.6 µM; call rule not given here;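 note: 0% = enzyme with vehicle and 100% = vehicle without enzyme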
# VIM-2 FRET inh = counter-screen for VIM-2 inhibitors: epi-absorbance artifacts via FRET; 1,300 tested, 23% active; inhibition, % at 5.6 µM; purified VIM-2, CCF2 FRET substrate hydrolysis; AID 1857; shares compounds with VIM-2 inh;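 active = inhibition above the mean of all tested compounds plus 3 SD, cut at about 19% in these data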;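 note: 0% = VIM-2 plus DMSO and 100% = no enzyme wells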
# TEM-1 inh = blocks E. coli TEM-1 beta-lactamase in VIM-2 selectivity screen; shares compounds with VIM-2 inh; Purified TEM-1, nitrocefin hydrolysis, epi-absorbance fluorescence; inhibition, % at 5.6 µM; 1,300 tested, 3% active;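 active = inhibition above that campaign's mean inhibition plus 3 SD, cut at about 0.46% in these data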;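 note: 0% = TEM-1 with DMSO and 100% = TEM-1 with 100 µM potassium clavulanate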
# VIM-2 inh conf = confirmation of P. aeruginosa VIM-2 metallo-beta-lactamase inhibitors | shares compounds with VIM-2 inh | purified VIM-2, nitrocefin hydrolysis, epi-absorbance | inhibition, % at 5.6 µM | 1,300 tested, 96% active | AID 2187;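 active = inhibition of the VIM-2 beta-lactamase enzyme above about 11% from the earlier first-round screen, limit read from the data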;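 note: 0% = VIM-2 with DMSO and 100% = buffer wells without enzyme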
# * hit, by the source's call; i = inactive; . = no result given. Shown are actives, neighbours in structure and some others; about 3.4% of the full set was active somewhere.
SMILES,IMP-1 inh-1,CHT PAM,VIM-2 inh,CHT block,TMEM16A inh,TMEM16A act,IMP-1 inh-2,VIM-2 FRET inh,TEM-1 inh,VIM-2 inh conf
O=C(CNc1cc(S(=O)(=O)N2CCOCC2)ccc1NCC1CCCO1)Nc1cccc(F)c1 (stereo unspecified),1,i,0,i,i,i,.,.,.,.
Cc1c(OCC(=O)NCCCN2CCOCC2)ccc2c3c(c(=O)oc12)CCCC3,-2,i,13*,i,i,i,-3,-6,-8,22*
CCOC(=O)c1ccc2c(c1)n(CCO)c(C)[n+]2CC,1,i,-1,i,i,i,.,.,.,.
COCCN(C(=O)COC(=O)/C=C/c1ccc2c(c1)OCO2)c1c(N)n(Cc2ccccc2)c(=O)[nH]c1=O,.,i,.,i,i,i,.,.,.,.
Cc1cc(-c2ccc(/C=N/n3cnnc3)o2)c(C)c([N+](=O)[O-])c1,-2,11*,87*,i,i,i,-3,5,-8,91*
Cc1ccc(-c2n[nH]c(=O)c3ccccc23)cc1S(=O)(=O)NCCN1CCOCC1,-2,i,8,i,i,i,.,.,.,.
CCN1CCN(CCCNC(=O)CCCn2nc(C)c3sc4ccccc4c3c2=O)CC1,-1,i,13*,i,i,i,-4,4,-6,16*
CC1(C)Oc2ccc(C(=O)NNC(=O)Nc3ccccc3)cc2NC1=O,0,i,-1,i,i,i,.,.,.,.
O=C1c2ccccc2C(=O)c2c(NCCCN(CCO)CCO)cccc21,-4,.,22*,.,.,i,-4,-3,-13,36*
COc1cc([N+](=O)[O-])ccc1-c1ccc(/C=N\n2cnnc2)o1,0,i,45*,i,i,i,-2,-2,-2,45*
O/N=C\c1cnc(N2CCN(c3ccccc3)CC2)s1,-2,i,6,i,i,i,.,.,.,.
Cc1cc(Nc2ccc(C)c(C)c2)n2nc(C)nc2n1,-2,i,16*,i,i,i,-3,1,-6,34*
O=C(NC1CCCCC1)C(=O)c1c(-c2ccccc2)[nH]c2ccccc12,-2,i,-3,i,i,i,.,.,.,.
COc1ccc(N2CCN(C3CC(=O)N(Cc4ccccc4)C3=O)CC2)cc1 (stereo unspecified),-3,i,-2,i,i,i,.,.,.,.
Cc1cc(=O)oc2c(C)c(OC(C)C(=O)NCCCN3CCOCC3)ccc12 (stereo unspecified),-3,i,-3,i,i,i,.,.,.,.
Cc1ccc(NCc2ccc(C)s2)cc1,-2,i,0,i,i,.,.,.,.,.
CC1CN(C(=O)COC(=O)Cc2ccc(Cl)cc2)CC(C)O1 (stereo unspecified),.,.,.,.,.,i,.,.,.,.
O=c1[nH]c(=S)[nH]c2nc(-c3cccs3)cc(C(F)(F)F)c12,-5,i,13*,i,i,i,-3,4,-7,15*
Cc1c(OCC(=O)NCc2ccccn2)ccc2c3c(c(=O)oc12)CCCC3,-1,i,17*,i,i,i,-2,-3,-18,26*
COc1ccc(N2CCc3c(C)nc4c(OC)cc(OC)cc4c32)cc1,-2,i,15*,i,i,i,-5,-23,-6,22*
CCOC(=O)c1sc(NC(=O)CCN2CCN(CC)CC2)c(C(=O)OCC)c1C,0,i,14*,i,i,i,-4,0,-5,27*
O=C(Cc1ccccc1)c1ccc(O)cc1O,.,.,.,.,.,i,.,.,.,.
COc1ccc(CCNC(=O)c2cc3c(=O)n4ccccc4nc3n(CCCN3CCOCC3)c2=N)cc1OC,0,i,15*,i,i,i,-3,-9,-4,21*
Cc1cc(N2C(=O)CC(N3CCN(c4ccc(C(=O)c5cccs5)cc4)CC3)C2=O)no1 (stereo unspecified),-2,i,13*,i,i,i,-4,0,-7,3
CC(=O)N1CCN(Cc2nc3ccc(Cl)cc3n2CCO)CC1,-1,i,-2,i,i,i,.,.,.,.
SMILES,IMP-1 inh-1,CHT PAM,VIM-2 inh,CHT block,TMEM16A inh,TMEM16A act,IMP-1 inh-2,VIM-2 FRET inh,TEM-1 inh,VIM-2 inh conf
C=CCn1c2ccccc2c2nnc(SCCN3CCCCC3)nc21,-2,i,19*,i,i,i,-4,4,-8,22*
CNC(=O)c1cc2c(=O)n3cccc(C)c3nc2n(C(C)C)c1=N,1,i,12*,i,i,i,-3,-92,-6,26*
CCCCN(CC)CCCNC(=O)C1CCN(c2ncnc3c2sc2cccc(F)c23)CC1,1,i,30*,i,i,i,0,4,-6,38*
CC1(C)CC(NC(=O)c2cc(S(=O)(=O)N3CCOCC3)ccc2Cl)CC(C)(C)N1,.,.,.,.,.,i,.,.,.,.
O=C(Nc1ccccc1C(F)(F)F)N1CCN(c2ccc3nnc(-c4ccc(F)cc4)n3n2)CC1,-2,i,12*,i,i,i,-3,-2,-8,6
Cc1cccc(Nc2c3c(nc4ncnn24)CCC3)c1,-2,i,13*,i,i,i,-3,-5,-5,29*
Cc1oc2c(C)c3oc(=O)c(CCC(=O)NCCCN4CCCC4=O)c(C)c3cc2c1C,0,i,-1,i,i,i,.,.,.,.
Cc1c(OCC(=O)NCC(O)c2ccccc2)ccc2c3c(c(=O)oc12)CCC3 (stereo unspecified),0,i,20*,i,i,i,-3,-4,-9,28*
CCOCCc1nnc(NC(=O)CCS(=O)(=O)c2ccccc2)s1,-1,i,12*,i,i,i,-2,17,-3,14*
CCCCn1nc(C(=O)N2CCN(S(=O)(=O)c3ccccc3)CC2)c2ccccc2c1=O,.,i,.,i,i,i,.,.,.,.
CCOC(=O)c1oc2cc(O)cc(C)c2c(=O)c1-c1cscn1,-2,i,0,i,i,i,.,.,.,.
CC(=O)c1cccc(Nc2nc3ccccc3n3cnnc23)c1,-3,i,14*,i,i,i,-2,-4,-3,25*
COC(=O)c1c(NC(=O)C(=O)NCCCN2CCOCC2)sc2c1CCCC2,-4,i,13*,i,i,i,-2,0,-1,19*
O=C(CSc1nnc(NC(=O)c2ccccc2[N+](=O)[O-])s1)NCc1ccco1,-2,i,41*,i,i,i,-3,64*,-7,46*
